Eleven compounds from ChEMBL document CHEMBL1154869, “Melodinines A-G, monoterpenoid indole alkaloids from Melodinus henryi” (J Nat Prod, 2010) can be followed below.

Holding throughout (format): functional, cell-based
The subject of assay [1] is HL-60. The experiment in a line: Cytotoxic activity against human HL60 cells after 48 hrs by MTT assay. The following applies: HL-60, 48 h. The gist of the method:
(§1)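 Cells kept in RPMI1640 or DMEM with 10% FBS, 5% CO2, 37 °C. Adherent lines seeded in 96-well plates and left 12 h to attach; suspension cells (HL-60) seeded at drug addition, 1 × 10^5 cells/mL. Compounds at 0.0625, 0.32, 1.6, 8 and 40 µM in triplicate for 48 h. Viability by MTT; IC50 from growth curves via Reed and Muench method; cisplatin positive control.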

The subject of assay [2] is SK-BR-3. The experiment in a line: Cytotoxic activity against human SK-BR-3 cells after 48 hrs by MTT assay. To be noted: SK-BR-3, 48 h. The gist of the method: as §1
Assay [3] relates to A549. As to the kind of experiment: Cytotoxic activity against human A549 cells after 48 hrs by MTT assay. The following applies: A549, 48 h. The gist of the method:
as §1

For assay [4], the system named is SMMC-7721. As to the kind of experiment: Cytotoxic activity against human SMMC7721 cells after 48 hrs by MTT assay. To be noted: SMMC-7721, 48 h. The gist of the method:
as §1

Bounds are passed on as bounds.

For the compound `CC[C@]12CCCN3CCc4c(n(c5ccccc45)[C@H](OC)C1)[C@@H]32`, the IC50 in assay [1], in assay [2], in assay [3] and in assay [4] was greater than 40 µM each time.
Turning to `CC[C@@]12C=Cn3c4c(c5ccccc53)CCN(CCC1)[C@H]42`, the IC50 in assay [1], in assay [2], in assay [3] and in assay [4] was greater than 40 µM each time.
As to `CC[C@@H]1CN2CC[C@]34c5ccccc5-n5c3c(cc(C(N)=O)c5=O)[C@H]1C[C@H]24` [LEUCONICINE A], the IC50 in assay [1], in assay [2], in assay [3] and in assay [4] was greater than 40 µM in each case.
For `CC[C@@H]1CN2CC[C@]34c5ccccc5-n5c3c(cc(C(=O)OC)c5=O)[C@H]1C[C@H]24` [LEUCONICINE B], the IC50 in assay [1], in assay [2], in assay [3] and in assay [4] was greater than 40 µM throughout.
Take `CCC1=CN2CC[C@]34c5ccccc5-n5c3c(cc(C(=O)OC)c5=O)[C@H]1C[C@H]24` [MELODININE B]: the IC50 in assay [1], in assay [2], in assay [3] and in assay [4] was greater than 40 µM throughout.
Consider `CC[C@@H]1CN2CC[C@]34c5ccccc5-n5c3c(cc(C(=O)O)c5=O)[C@H]1C[C@H]24` [MELODININE C], for which the IC50 in assay [1], in assay [2], in assay [3] and in assay [4] was greater than 40 µM in each case.
Consider `COC(=O)C1=C2Nc3ccccc3[C@]23CCN2CC[C@H]1[C@@]1(O[C@H]1C)[C@@H]23` [MELODININE D], for which the IC50 in assay [1], in assay [2], in assay [3] and in assay [4] was greater than 40 µM throughout.
With `CC[C@@]12CCCN3C(=O)C=C4c5ccccc5N(C(=O)CC1)C432` (some centres undefined) [MELODININE E], the IC50 in assay [1], in assay [2], in assay [3] and in assay [4] was greater than 40 µM in each case.
`CC[C@]12CCC[N+]3([O-])CCc4c(n(c5ccccc45)[C@H](OC)C1)[C@H]23` (some centres undefined) [MELODININE F]: the IC50 in assay [1], in assay [2], in assay [3] and in assay [4] was greater than 40 µM in each case.
In the case of `CC[C@@]12C=Cn3c4c(c5ccccc53)CC[N+]([O-])(CCC1)[C@H]42` (some centres undefined) [MELODININE G], the IC50 in assay [1], in assay [2], in assay [3] and in assay [4] was greater than 40 µM each time.
Consider `C/C=C(/C=O)[C@@H]1C[C@H]2c3[nH]c4ccccc4c3CCN2C=C1C(=O)OC` [VALLESIACHOTAMINE], for which the IC50 in assay [1] came to 2 µM; in assay [2], 24.7 µM; in assay [3], 26 µM; in assay [4] it was 16.8 µM.
